We go through five compounds from ChEMBL document CHEMBL1137246, “Horseradish peroxidase inhibition and antioxidant activity of ebselen and related organoselenium compounds” (Bioorg Med Chem Lett, 2006).

The nature of test [1]: Effect on gamma irradiation-induced TBARS formation in liposomes at 50 uM. The class given is functional. Summed up:
(§1)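 Liposomal suspensions, N2O/O2-purged, pH 7.4 phosphate buffer, exposed to a constant 280 Gy γ-dose (Fricke dosimetry). Peroxidation followed as TBARS with compound at 0.025–0.150 mM. IC50 is the concentration giving 50% inhibition of lipid peroxidation.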

The nature of test [2]: Inhibition of horseradish peroxidase by spectrophotometric method. Also noted: species or system Armoracia rusticana. An outline of the steps: (§2)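 HRP (70 nM) with ABTS2- as substrate, with or without selenium compound at 0.06–0.1 mM. Reaction started by adding H2O2. Initial rates taken from the absorbance change at 645 nm (ABTS radical cation). Activity without compound set to 100%.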

Test [3] in a line: Inhibition of gamma radiation-induced lipid peroxidation in liposomes. It counts as functional. Summed up:
as §1

Test [4] can be described thus: Glutathione peroxidase activity assessed by GSH-GSSG coupled assay. The class given is functional. An outline of the steps: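 GPx-like activity measured by GSH–GSSG coupled assay: glutathione reductase 0.3 U/ml, NADPH 0.25 mM, GSH 0.5–6 mM, compound 0.025 mM (in methanol, 2% in buffer), H2O2 1 mM substrate. NADPH loss at 340 nm fitted to an exponential; initial rates from ε 6220 M-1 cm-1, corrected for uncatalysed H2O2–GSH reaction. Km and Vmax from Lineweaver–Burk plots.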

Test [5] can be described thus: Antioxidant activity assessed by singlet oxygen quenching ability. The class given is functional.
Test [6] relates to Armoracia rusticana. The test can be described thus: Inhibition of horseradish peroxidase at 100 uM. An outline of the steps: as §2
Test [7] can be described thus: Inhibition of gamma radiation-induced lipid peroxidation in liposomes at 200 uM. It counts as functional.
Test [8] can be described thus: Antioxidant activity assessed by singlet oxygen quenching ability at 1mM. It counts as functional.

pIC50: −log10 of the molar value. Activity calls are given as the source filed them. The rule behind the calls is not given here.

As to `O=C(Nc1ccccc1)c1ccccc1[Te][Te]c1ccccc1C(=O)Nc1ccccc1` [EBSELEN DITELLURIDE], the outcome in test [1] (Liposome) and in test [5] was Active. Further, the pIC50 was 4.76 in test [2] and 3.76 in test [3]. For the same compound, the Michaelis-Menten constant (Km) in test [4] came to 2.3 mM.

`O=c1c2ccccc2[se]n1-c1ccccc1` [EBSELEN]: the result in test [1] and in test [5] was Active. For the same compound, the pIC50 in test [2] is 4.77; in test [3] it was 4.60. For the same compound, in test [4], the Michaelis-Menten constant (Km) is 13.2 mM.

For `C[Se]c1ccccc1C(=O)Nc1ccccc1`, the outcome in test [1] (Liposome) and in test [5] was Active. Further, the pIC50 was less than 4.00 in test [2] and 4.00 in test [3]. The compound also gave an inhibition in test [6] of 25.5%. In test [4], the Km amounted to 5.25 mM.

As to `O=C(Nc1ccccc1)c1ccccc1[Se]Cc1ccccc1`, the outcome in test [1] (Liposome) and in test [5] was Active. Moreover, the results for the pIC50 in test [2] and in test [3] were less than 4.00 and 4.12, respectively. For the same compound, the inhibition in test [6] was found to be 33.1%. In addition, the Km in test [4] was found to be 2.2 mM.

Consider `O=C(Nc1ccccc1)c1ccccc1[Se][Se]c1ccccc1C(=O)Nc1ccccc1` [EBSELEN DISELENIDE], for which the outcome in test [1] (Liposome) was Active. Besides, in test [2], the pIC50 is 4.30. The inhibition in test [7] turned out to be 19%. Besides, the result in test [8] was inactive.

One may read the pIC50 as the negative decadic logarithm of the IC50, by convention in mol/L. Higher therefore signals a small IC50. The Km is the concentration of substrate that gives half-maximal velocity. Broadly, the inhibition is the share of the control response that was lost under treatment. A low value points to little suppression.
